Source: ChEMBL document CHEMBL1144747, “(Phenylpiperazinyl-butyl)oxindoles as selective 5-HT7 receptor antagonists” (J Med Chem, 2008)

Key:
[1] = target: T1, 5-hydroxytryptamine receptor 1A (Rattus norvegicus) (UniProt P19327); assay: Displacement of [3H]8-OH-DPAT from 5HT1A receptor in rat frontal cortex membrane at 0.1 uM; format: cell membranes
T1 sequence (whole entry): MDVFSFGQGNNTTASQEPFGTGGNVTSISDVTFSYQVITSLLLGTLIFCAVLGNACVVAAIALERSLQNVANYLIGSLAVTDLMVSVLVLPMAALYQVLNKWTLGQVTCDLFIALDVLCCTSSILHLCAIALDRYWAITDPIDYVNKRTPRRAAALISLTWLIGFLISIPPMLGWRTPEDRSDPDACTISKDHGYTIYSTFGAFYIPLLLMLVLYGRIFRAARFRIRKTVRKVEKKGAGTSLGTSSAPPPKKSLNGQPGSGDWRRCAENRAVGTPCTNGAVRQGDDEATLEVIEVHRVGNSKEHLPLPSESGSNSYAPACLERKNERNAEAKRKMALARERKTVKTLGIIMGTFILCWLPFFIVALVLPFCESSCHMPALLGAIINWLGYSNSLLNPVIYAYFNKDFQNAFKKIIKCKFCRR
Outline: (§1)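 Rat tissue homogenized in 50 mM Tris-HCl pH 7.7, washed by repeated 40000g spins with a 10 min 37 °C incubation. Buffer: Tris-HCl, 6.66 mM CaCl2, 16.66 µM pargyline, 0.166% ascorbate. Labelled with 1.5 nM [3H]8-OH-DPAT, 45 min at 25 °C; nonspecific with 10 µM 5-HT. GF/B filtration, then scintillation counting; percent inhibition.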

[2] = target: 5-hydroxytryptamine receptor 2A (Homo sapiens, UniProt P28223); assay: Inhibition of 5HT2A receptor
Chain of 5-hydroxytryptamine receptor 2A (P28223 whole entry): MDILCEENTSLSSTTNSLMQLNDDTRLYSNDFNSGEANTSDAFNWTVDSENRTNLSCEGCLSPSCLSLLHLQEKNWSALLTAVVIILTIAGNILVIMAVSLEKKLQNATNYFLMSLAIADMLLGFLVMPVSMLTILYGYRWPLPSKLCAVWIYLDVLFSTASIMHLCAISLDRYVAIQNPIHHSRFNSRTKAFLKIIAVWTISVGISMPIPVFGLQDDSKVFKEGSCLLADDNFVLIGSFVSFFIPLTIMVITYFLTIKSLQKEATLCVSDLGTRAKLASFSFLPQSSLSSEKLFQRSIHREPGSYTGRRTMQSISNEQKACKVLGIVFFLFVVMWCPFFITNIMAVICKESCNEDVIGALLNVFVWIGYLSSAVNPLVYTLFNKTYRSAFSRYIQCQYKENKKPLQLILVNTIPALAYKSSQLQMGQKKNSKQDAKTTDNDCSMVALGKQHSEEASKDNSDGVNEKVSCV

[3] = target: T2, Alpha-1A adrenergic receptor (Homo sapiens, UniProt P35348); assay: Inhibition of adrenergic alpha-1 receptor
T2 sequence (P35348 whole entry): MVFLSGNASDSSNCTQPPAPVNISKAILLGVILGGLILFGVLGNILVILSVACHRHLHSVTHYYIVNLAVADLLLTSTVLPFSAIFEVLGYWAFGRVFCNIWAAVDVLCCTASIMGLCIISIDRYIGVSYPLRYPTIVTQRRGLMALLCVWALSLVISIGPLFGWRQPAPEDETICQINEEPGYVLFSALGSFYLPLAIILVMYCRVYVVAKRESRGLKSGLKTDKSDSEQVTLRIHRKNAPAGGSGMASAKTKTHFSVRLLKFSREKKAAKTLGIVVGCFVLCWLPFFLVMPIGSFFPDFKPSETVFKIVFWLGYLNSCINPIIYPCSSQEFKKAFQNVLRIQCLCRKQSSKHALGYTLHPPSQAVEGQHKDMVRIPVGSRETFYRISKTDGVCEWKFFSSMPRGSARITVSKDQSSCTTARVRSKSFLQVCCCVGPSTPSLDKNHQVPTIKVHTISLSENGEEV

[4] = target: T3, 5-hydroxytryptamine receptor 2C (Homo sapiens, UniProt P28335); assay: Inhibition of 5HT2C receptor
T3 sequence (P28335 whole entry): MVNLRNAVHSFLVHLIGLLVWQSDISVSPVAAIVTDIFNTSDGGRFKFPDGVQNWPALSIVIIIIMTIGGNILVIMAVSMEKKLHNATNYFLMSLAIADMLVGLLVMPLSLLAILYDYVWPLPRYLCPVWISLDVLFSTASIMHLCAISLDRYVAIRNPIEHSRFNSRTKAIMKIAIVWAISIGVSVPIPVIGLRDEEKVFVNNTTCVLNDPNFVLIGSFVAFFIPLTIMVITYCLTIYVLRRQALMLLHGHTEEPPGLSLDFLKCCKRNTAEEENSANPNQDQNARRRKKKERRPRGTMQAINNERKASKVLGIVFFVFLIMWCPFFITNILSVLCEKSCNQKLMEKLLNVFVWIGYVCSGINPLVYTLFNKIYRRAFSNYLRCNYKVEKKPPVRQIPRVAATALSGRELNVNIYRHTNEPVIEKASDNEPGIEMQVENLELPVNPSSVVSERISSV

[5] = system: Mus musculus; assay: Anxiolytic activity in ip dosed NMRI mouse assessed as behavioral activity for 5 mins by light dark assay; format: functional; conditions: read-out: MED
Outline: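 Male NMRI mice, 25–33 g, kept in a dark room and dosed ip 30 min before test, then placed in the centre of the lit area. Over 5 min, time in each area, transitions, and horizontal and vertical activity were recorded. Minimal effective dose by one-way ANOVA with Duncan's test.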

[6] = target: D(2) dopamine receptor (Homo sapiens, UniProt P14416); assay: Inhibition of dopamine D2 receptor
Chain of D(2) dopamine receptor (P14416 whole entry): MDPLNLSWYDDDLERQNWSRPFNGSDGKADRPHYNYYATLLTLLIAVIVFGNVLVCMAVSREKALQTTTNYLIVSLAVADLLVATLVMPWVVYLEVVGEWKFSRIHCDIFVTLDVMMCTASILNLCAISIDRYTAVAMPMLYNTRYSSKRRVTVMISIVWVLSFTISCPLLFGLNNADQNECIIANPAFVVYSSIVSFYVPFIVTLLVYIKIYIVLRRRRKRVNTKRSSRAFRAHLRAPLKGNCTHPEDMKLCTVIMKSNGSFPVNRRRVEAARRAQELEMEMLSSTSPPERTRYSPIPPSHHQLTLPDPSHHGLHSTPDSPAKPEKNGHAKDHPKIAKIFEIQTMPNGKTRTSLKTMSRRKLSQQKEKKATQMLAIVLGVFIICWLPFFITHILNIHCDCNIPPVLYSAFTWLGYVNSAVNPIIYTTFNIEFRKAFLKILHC

[7] = target: 5-hydroxytryptamine receptor 6 (Homo sapiens, UniProt P50406); assay: Inhibition of 5HT6 receptor
Chain of 5-hydroxytryptamine receptor 6 (P50406 whole entry): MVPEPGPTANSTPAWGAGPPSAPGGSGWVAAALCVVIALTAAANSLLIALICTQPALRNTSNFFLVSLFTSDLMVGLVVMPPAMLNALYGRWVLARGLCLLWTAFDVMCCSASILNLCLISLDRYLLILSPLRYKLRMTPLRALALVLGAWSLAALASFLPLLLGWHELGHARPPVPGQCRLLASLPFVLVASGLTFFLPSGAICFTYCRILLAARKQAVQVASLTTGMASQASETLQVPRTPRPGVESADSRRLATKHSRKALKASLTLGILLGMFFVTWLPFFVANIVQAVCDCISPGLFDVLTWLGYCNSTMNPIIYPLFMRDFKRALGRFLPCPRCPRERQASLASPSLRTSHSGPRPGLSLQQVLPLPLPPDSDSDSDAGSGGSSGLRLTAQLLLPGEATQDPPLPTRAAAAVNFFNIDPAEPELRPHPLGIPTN

[8] = target: T4, 5-hydroxytryptamine receptor 1A (Rattus norvegicus, UniProt P19327); assay: Inhibition of 5HT1A receptor in rat frontal cortex membrane; format: cell membranes; outline: as §1
T4 sequence (P19327 whole entry): T1 sequence (whole entry)

[9] = target: T5, 5-hydroxytryptamine receptor 7 (Homo sapiens, UniProt P34969); assay: Displacement of [3H]LSD from human recombinant 5HT7 receptor expressed in CHO cells; format: cell-based; conditions: read-out: Ki
T5 sequence (P34969 whole entry): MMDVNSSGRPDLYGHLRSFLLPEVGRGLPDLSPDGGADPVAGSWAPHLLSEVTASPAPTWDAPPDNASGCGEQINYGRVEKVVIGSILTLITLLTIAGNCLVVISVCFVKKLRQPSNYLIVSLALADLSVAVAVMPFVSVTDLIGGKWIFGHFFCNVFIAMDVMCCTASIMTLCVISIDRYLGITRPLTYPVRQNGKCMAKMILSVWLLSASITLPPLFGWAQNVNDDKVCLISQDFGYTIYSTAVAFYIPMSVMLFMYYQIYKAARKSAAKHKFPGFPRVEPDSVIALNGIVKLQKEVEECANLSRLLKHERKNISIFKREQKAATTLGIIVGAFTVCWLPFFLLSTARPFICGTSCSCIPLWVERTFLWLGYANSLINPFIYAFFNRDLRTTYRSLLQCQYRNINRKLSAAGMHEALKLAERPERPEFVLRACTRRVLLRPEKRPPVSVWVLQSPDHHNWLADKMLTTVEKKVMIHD
Outline: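 Cloned human 5-HT7 receptor from CHO cells, labelled with [3H]LSD; nonspecific binding with 25 µM clozapine. Stopped by filtration on PEI-soaked GF/C filters, then scintillation counting. Ki from two displacement curves of nine concentrations each, run in triplicate.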

[10] = target: D(1A) dopamine receptor (Homo sapiens, UniProt P21728); assay: Inhibition of dopamine D1 receptor
Chain of D(1A) dopamine receptor (P21728 whole entry): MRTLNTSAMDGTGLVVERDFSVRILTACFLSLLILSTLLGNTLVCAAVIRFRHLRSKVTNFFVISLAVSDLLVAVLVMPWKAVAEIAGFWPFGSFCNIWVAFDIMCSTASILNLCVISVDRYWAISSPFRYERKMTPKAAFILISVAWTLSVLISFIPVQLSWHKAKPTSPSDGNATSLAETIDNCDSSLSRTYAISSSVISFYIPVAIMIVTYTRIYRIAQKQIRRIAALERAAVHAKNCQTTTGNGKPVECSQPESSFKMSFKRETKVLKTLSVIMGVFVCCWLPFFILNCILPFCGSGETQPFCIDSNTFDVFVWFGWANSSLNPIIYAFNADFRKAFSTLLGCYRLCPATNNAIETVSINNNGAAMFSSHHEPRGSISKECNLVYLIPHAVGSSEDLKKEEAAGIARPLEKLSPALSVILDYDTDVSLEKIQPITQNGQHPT

[11] = target: T1, 5-hydroxytryptamine receptor 1A (Rattus norvegicus); assay: Displacement of [3H]8-OH-DPAT from 5HT1A receptor in rat frontal cortex membrane at 10 nM; format: cell membranes; outline: as §1
[12] = system: Rattus norvegicus; assay: Anxiolytic activity in ip dosed Wistar rat assessed as number of punished licks for 5 mins by conflict drinking test; format: functional; conditions: read-out: MED
Outline: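 Modified Vogel test in male Wistar rats, 160–180 g, water-deprived 48 h and fasted 24 h. Dosed ip 30 min before test. After a 30 s free-drinking period, 600 µA, 0.6 s shocks came through the spout every 20 licks over 5 min. Punished licks counted; minimal effective dose reported.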

[13] = target: T5, 5-hydroxytryptamine receptor 7; assay: Antagonist activity at human 5HT7A receptor expressed in CHO cells assessed as inhibition of […]-induced cAMP elevation at 1 uM; format: functional, cell-based; parameters: scale not given: the % may be the effect or the level left
Outline: (§2)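 CHO cells stably expressing human 5-HT7A, cultured in F12:DMEM with 5% FCS, seeded 24 h ahead. Compounds from 1 mM DMSO stock (final DMSO 0.1%) preincubated 10 min, then 20 min with 10 nM 5-CT at 37 °C. Cells lysed, cAMP by EIA, normalized to BCA protein. The 5-CT-induced level is taken as 100%; six independent experiments.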

[14] = target: T5, 5-hydroxytryptamine receptor 7; assay: Antagonist activity at human 5HT7A receptor expressed in CHO cells assessed as inhibition of […]-induced cAMP elevation at 10 nM administered before […] challenge; format: functional, cell-based; parameters: scale not given: the % may be the effect or the level left; outline: as §2
[15] = Oral bioavailability in rat; format: ADME, organism-based; conditions: in vivo

Activity [1] [%]	Ki [2] [nM]	Ki [3] [nM]	Ki [4] [nM]	Ki [6] [nM]	Ki [7] [nM]	Ki [8] [nM]	Ki [9] [nM]	Ki [10] [nM]	Activity [11] [%]	Activity [13] [%]	Activity [14] [%]	SMILES	minimal effective dose [5] [mg/kg]	minimal effective dose [12] [mg/kg]	bioavailability [15] [%]
9	19.4	71.3	358	950	187	1610	0.79	3360	0	> 95		CCC1(CCCCN2CCN(c3ccc(Cl)cc3)CC2)C(=O)Nc2cc(F)ccc21 (stereo not given)	> 10	> 20	
33	55	20	1500	330	1800	150	44	1900	5	> 95	40	O=C1Nc2ccc(F)cc2C1CCCCN1CCN(c2ccccc2)CC1 (stereo not given)		< 10	
												O=C1Nc2ccc(Cl)c3c2C1(CCCCN1CC=C(c2ccc(Cl)cc2)CC1)CCC3 (stereo not given)			18
10	17.5	42	690	960	580	1800	7	2400		> 95	80	O=C1Nc2ccccc2C1CCCCN1CCN(c2ccc(Cl)cc2)CC1 (stereo not given)	< 1	< 2.5	
